Measurements taken from publication PMC9055346 (RSC Advances, 2020).
Where “and” joins values, the source holds several entries; their conditions need not be identical. Equal values may be shown once.

What was measured:
[1] = Metal chelation study, selectivity towards essential metals; format: physicochemical; settings: UV spectra
Summary of the method: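 KCl, NaCl, CaSO4 or […] solutions are mixed with test compound at 100 μM each ligand and metal, incubated at 37 °C for 30 min, and scanned by UV from 200 to 600 nm, with compound-alone spectra taken in water. For the affinity check, Fe3+, Zn2+, Cu2+, Ca2+, Mg2+, Na+ and K+ are mixed at equal concentrations with test compound at 100 μM.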

[2] = Stoichiometric study of Fe^3+–5i complex; format: physicochemical; settings: Fe^3+ 0–100 μM, 5i 100 μM; at 239 nm and 327 nm as printed
Summary of the method: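 UV titration at 37 °C: 100 μM test compound in a cuvette receives 20 μL aliquots of 1 mM FeCl3, raising Fe3+ in 10 μM steps to a final 10–100 μM. Spectra are recorded after each addition. A Job's plot is built from band absorbances, and the mole fraction is obtained by extrapolation.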

[3] = Affinity study of 5i towards Fe^3+ in metal pool; format: physicochemical; settings: Zn^2+, Cu^2+, Ca^2+, Mg^2+, Na^+ and K^+ and 5i, 100 μM each
[4] = target: AChE from electric eel (EeAChE) (Electrophorus electricus, UniProt O42275); test: In vitro AChE inhibition, modified Ellman's method; format: biochemical
Sequence of AChE from electric eel (EeAChE) (O42275 24-633): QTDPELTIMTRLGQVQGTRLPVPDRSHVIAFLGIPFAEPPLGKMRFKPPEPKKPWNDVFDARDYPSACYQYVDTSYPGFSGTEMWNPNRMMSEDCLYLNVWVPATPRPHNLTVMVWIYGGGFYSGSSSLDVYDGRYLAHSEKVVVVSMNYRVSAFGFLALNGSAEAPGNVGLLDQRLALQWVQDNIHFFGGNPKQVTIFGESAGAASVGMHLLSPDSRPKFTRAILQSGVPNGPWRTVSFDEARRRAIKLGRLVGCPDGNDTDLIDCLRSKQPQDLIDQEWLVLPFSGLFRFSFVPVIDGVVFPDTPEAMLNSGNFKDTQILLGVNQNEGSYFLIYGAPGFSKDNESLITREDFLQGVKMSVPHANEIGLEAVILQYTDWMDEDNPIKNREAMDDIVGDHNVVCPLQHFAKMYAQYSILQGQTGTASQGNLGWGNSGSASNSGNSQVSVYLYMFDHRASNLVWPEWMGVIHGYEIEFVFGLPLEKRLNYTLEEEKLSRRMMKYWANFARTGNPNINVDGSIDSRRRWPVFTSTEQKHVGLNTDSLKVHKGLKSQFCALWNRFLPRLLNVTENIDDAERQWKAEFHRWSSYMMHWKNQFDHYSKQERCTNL

[5] = Antioxidant assay, ORAC-FL method; settings: compound and Trolox at 8 μM, 37 °C, three independent experiments
Summary of the method: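 ORAC-FL in 75 mM phosphate buffer, 200 μL total: test compound, Trolox (both 8 μM) or buffer blank with 150 nM fluorescein solution, kept dark at 37 °C for 30 min. Then 12 mM AAPH solution is added and fluorescence (ex 485/em 535 nm) read every 1 min for 15 min. Net AUC vs blank is expressed as Trolox equivalents (Trolox = 1). Triplicates; three independent experiments, mean ± SEM.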

[6] = Metal chelation study by UV spectrophotometer; format: physicochemical
Summary of the method: (§1)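 UV spectra from 200 to 600 nm at 37 °C. Test compound and metal salt (FeCl3, CuCl2, ZnSO4·H2O or AlCl3·6H2O) are combined at 100 μM each and incubated at 37 °C for 30 min. Compound-alone spectra use water in place of metal. Read-outs are % change in absorbance, (+) for decrease and (−) for increase, plus band shift.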

[7] = Metal chelation study by UV spectrophotometer; format: physicochemical; remark: listed apart in the source
Summary of the method: as §1

Cc1ncc(COCc2cn(Cc3cc(F)cc(F)c3)nn2)c(CO)c1O [Compound 5i, 5-(((1-(3,5-Difluorobenzyl)-1H-1,2,3-triazol-4-yl)methoxy)methyl)-4-(hydroxymethyl)-2-methylpyridin-3-ol]
chelation of Ca^2+, Mg^2+, Na^+ and K^+ (in words) [1]: did not chelate these metal ions at all
mole fraction from Job's plot [2]: 0.5
affinity towards Fe^3+ in the metal pool (in words) [3]: showed affinity towards Fe^3+ in the metal pool
IC50 ([4]; EeAChE IC50 ± SEM, mean of three independent experiments): 1.56 mM
inhibition at 156 µM ([4]; read-out: % of AChE inhibition): 15%
inhibition at 312 µM ([4]; read-out: % of AChE inhibition): 26.6%
inhibition at 625 µM ([4]; read-out: % of AChE inhibition): 35.4%
inhibition at 1250 µM ([4]; read-out: % of AChE inhibition): 43%
inhibition at 2500 µM ([4]; read-out: % of AChE inhibition): 61.4%
inhibition at 5000 µM ([4]; read-out: % of AChE inhibition): 66.8%
inhibition at 10000 µM ([4]; read-out: % of AChE inhibition): 77.9%
ORAC index ± SEM [5]: 1.21 ± 0.28 Trolox equivalents and 1.2138 Trolox equivalents
chelation of Fe^3+ (in words) ([6]; UV spectra 200 to 600 nm): chelated
bathochromic shift with Fe^3+ ([6]; band at 292 nm): about 3 nm
chelation of Al^3+ (in words) ([7]; UV spectra 200 to 600 nm): chelated
increase in absorbance with Al^3+ ([7]; at 292 nm): 104%
bathochromic shift with Al^3+ ([7]; band at 292 nm): 4 nm
